Results on one molecule are retold here after article PMC12824664 (Blood, 2025).

The test system of test [1] is BTK mutants with kinase activity (Y545N, V416L, T474I, C481S+T474I) in Ramos BTK KO cells. Format: cell-based. The settings on record: variants with kinase activity vs wild type.
The target of test [2] is wild type BTK (Homo sapiens, UniProt Q06187). Put plainly: biochemical. Format: binding. The conditions noted are these: read-out: residence time t1/2.
Test [3] has as its system relapsed/refractory chronic lymphocytic leukemia. Put plainly: Phase 1/2 BRUIN trial, pirtobrutinib monotherapy, response per iwCLL 2018. Format: in vivo, human. In a few lines:
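Relapsed/refractory CLL patients pretreated with covalent BTK inhibitors received test compound monotherapy in a multicenter phase 1/2 trial. Response followed iwCLL 2018 criteria, with data cutoff 5 May 2023. ORR was the proportion with best response of partial response with lymphocytosis or better, with 2-sided 95% CI from the exact binomial. PBMCs at baseline and progression underwent targeted NGS; a more sensitive assay had 0.5% VAF LoD.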

wild type BTK, sequence (Q06187 whole entry): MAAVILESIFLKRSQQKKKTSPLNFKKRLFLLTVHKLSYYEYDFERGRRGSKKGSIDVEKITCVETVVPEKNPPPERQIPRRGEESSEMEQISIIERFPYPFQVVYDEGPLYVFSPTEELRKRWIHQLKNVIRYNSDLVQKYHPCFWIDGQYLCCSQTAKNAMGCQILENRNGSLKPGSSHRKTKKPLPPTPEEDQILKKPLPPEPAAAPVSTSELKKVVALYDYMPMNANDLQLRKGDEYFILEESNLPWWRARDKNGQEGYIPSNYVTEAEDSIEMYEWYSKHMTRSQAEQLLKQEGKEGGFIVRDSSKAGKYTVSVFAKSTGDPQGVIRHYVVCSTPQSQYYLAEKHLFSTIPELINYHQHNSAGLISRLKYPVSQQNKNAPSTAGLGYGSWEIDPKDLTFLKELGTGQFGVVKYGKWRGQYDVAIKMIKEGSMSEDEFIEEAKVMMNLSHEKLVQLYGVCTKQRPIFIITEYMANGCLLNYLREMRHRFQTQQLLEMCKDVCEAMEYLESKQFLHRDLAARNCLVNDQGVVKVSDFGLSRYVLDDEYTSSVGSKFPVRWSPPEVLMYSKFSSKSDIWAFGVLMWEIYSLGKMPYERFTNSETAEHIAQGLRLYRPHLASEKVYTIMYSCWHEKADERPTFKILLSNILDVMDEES

Turning to `COc1ccc(F)cc1C(=O)NCc1ccc(-c2nn([C@@H](C)C(F)(F)F)c(N)c2C(N)=O)cc1` [Pirtobrutinib], in test [1], the “sensitivity to inhibition in cellular BTK phosphorylation assays” value is “less sensitive”. Further, the residence time in test [2] was 336 min. Besides, the BOR result is “partial response, stable disease, and PD” in test [3] (3 patients with detectable BTK L528W at baseline); “PR (4), SD (1), and PD (1” in test [3] (6 patients with detectable BTK T474x at baseline). Besides, the “Median PFS (95%CI)” value in test [3] (Patients with PD and longitudinal samples n=88) came to 10.3 months. The “patients who experienced PD on pirtobrutinib” value in test [3] (overall population, median follow-up of 29 months, 139 patients) came to 57%. Further, in test [3] (patients with baseline BTK T474x (standard and high sensitivity), 95% CI, 7.4-22.3), the “median PFS” value was determined as 9.2 months.
